Active and inactive are the calls of the source. The calls are words filed in the database; no cut-off is given here.
Key:
[1] = biological target: T1, Toll-like receptor 8 (Homo sapiens, UniProt Q9NR97); assay: Inhibition of human TLR8 expressed in HEK-Blue cells assessed as inhibition of R848-induced NF-kappaB activation measured after 24 hrs by quanti-blue based SEAP reporter gene assay; assay type: cell-based
T1 sequence (Q9NR97 whole entry): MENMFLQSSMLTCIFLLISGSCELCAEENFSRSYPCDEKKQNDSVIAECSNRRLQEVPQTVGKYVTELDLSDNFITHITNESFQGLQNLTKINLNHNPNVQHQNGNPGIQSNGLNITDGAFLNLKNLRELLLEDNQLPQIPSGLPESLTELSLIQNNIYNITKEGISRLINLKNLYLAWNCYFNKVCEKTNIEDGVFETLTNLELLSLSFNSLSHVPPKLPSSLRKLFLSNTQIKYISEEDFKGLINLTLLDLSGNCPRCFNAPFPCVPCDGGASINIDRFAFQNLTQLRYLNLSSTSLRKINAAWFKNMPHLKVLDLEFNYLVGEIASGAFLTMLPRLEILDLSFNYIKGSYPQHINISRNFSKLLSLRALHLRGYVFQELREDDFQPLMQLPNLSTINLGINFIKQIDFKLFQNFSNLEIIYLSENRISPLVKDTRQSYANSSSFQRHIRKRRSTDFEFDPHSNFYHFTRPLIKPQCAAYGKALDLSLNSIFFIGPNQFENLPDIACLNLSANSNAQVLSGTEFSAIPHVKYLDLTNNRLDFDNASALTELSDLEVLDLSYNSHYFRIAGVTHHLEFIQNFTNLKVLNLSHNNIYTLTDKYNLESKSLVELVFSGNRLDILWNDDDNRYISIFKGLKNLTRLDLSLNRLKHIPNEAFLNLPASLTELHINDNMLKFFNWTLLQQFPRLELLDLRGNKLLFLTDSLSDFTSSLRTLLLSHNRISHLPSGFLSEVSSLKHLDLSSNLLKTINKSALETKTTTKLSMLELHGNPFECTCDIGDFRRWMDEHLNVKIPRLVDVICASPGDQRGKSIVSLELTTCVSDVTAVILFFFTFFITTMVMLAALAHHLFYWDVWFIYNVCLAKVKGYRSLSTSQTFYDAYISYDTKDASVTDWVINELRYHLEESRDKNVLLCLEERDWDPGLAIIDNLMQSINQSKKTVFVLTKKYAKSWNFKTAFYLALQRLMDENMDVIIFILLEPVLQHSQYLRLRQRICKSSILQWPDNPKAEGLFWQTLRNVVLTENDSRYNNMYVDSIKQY

[2] = Cytotoxicity against HEK-Blue cells expressing human TLR8 assessed as reduction in cell viability measured after 24 hrs by CCK8 assay; assay type: cell-based
Outline: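 CCK-8 viability: compounds incubated 24 h at 37 °C with HEK-Blue TLR8 cells (4 × 10⁴ cells/well) or PBMCs (3 × 10⁶ cells/mL). CCK-8 was added at 1:10 for up to 2 h, then absorbance read at 450 nm. Values normalized to untreated cells as 100% survival.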

[3] = biological target: T2, Toll-like receptor 8 (Homo sapiens) (UniProt Q9NR97); assay: Inhibition of human TLR8 expressed in HEK-Blue cells assessed as inhibition of R848-induced TNFalpha mRNA level at 1 uM measured after 8 hrs by Trizol reagent based qRT-PCR analysis; assay type: cell-based
T2 sequence (whole entry): T1 sequence (Q9NR97 whole entry)
Outline: (§1)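 RT-qPCR: HEK-Blue TLR8 cells seeded at 1 × 10⁶/well and grown 24 h, then switched to serum-free medium. Treated with R848 4 µg/mL ± compound 1 µM for 8 h. Total RNA extracted with TRIzol, reverse transcribed, TNF-α and IL-8 mRNA quantified. Three independent biological replicates, mean ± s.d.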

[4] = biological target: T2, Toll-like receptor 8 (Homo sapiens); assay: Inhibition of human TLR8 expressed in HEK-Blue cells assessed as inhibition of R848-induced IL-8 mRNA level at 1 uM measured after 8 hrs by Trizol reagent based qRT-PCR analysis; assay type: cell-based; outline: as §1
[5] = biological target: T2, Toll-like receptor 8 (Homo sapiens); assay: Inhibition of TLR8 in human PBMC assessed as reduction in R848-induced TNFalpha production measured after 24 hrs by ELISA
Outline: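 PBMCs from healthy donors isolated by density gradient centrifugation and cultured at once at 3 × 10⁶ cells/mL in RPMI 1640. Cells received R848 and varying compound concentrations for 24 h. Supernatants spun 10 min at 4 °C, frozen at −80 °C, and TNF-α measured by ELISA.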

SMILES | IC50 [1] [µM] | Activity [2] | also measured
CSc1nnc(O)n1-c1ccc(Cl)cc1Cl | 9 |  | 
Fc1cccc(-n2c(SCc3c(Cl)cccc3Cl)nnc2C2CC2)c1 |  | Non-Toxic | 
CSc1nnc(CCCO)n1-c1ccc(Cl)cc1Cl |  | Non-Toxic | 
Cc1nc(-c2nnc(SCc3ccccc3)n2-c2cccc(F)c2)cs1 |  | Non-Toxic | 
OCCCc1nnc(S)n1-c1ccc(Cl)cc1Cl | > 20 |  | inhibition [3]: inactive; inhibition [4]: inactive; inhibition [5]: inactive

Now from value to compound, other results behind:

IC50 [1] [µM] | SMILES | Activity [2] | also measured
> 20 | CSc1nnc(CCCO)n1-c1cccnc1 |  | 
> 20 | NC(=O)Sc1nnc(CCCO)n1-c1ccc(Cl)cc1Cl |  | 
> 20 | CSc1nnc(CCCO)n1C1CCCCC1 |  | 
> 20 | NC(=O)CSc1nnc(CCCO)n1-c1ccc(Cl)cc1Cl |  | 
